The text below walks through data of ChEMBL document CHEMBL4477178, “Biflorin, Isolated from the Flower Buds of Syzygium aromaticum L., Suppresses LPS-Induced Inflammatory Mediators via STAT1 Inactivation in Macrophages and Protects Mice from Endotoxin Shock” (J Nat Prod, 2016).

Active and inactive are the calls of the source. The rule behind the calls is not given here.

In general, inhibition refers to the drop in the measured response relative to a control, in per cent. Usually IC50 stands for the concentration that inhibits the measured activity by half.

Data set [1] concerns RAW264.7. The experiment in a line: Antiinflammatory activity in mouse RAW264.7 cells assessed as inhibition of LPS-induced iNOS mRNA expression at 60 uM after 2 to 12 hrs by qRT-PCR method. Format: functional, cell-based. In outline: (§1)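 RAW 264.7 stimulated with LPS 10 ng/mL with or without 60 μM for 2, 4, 6 and 12 h. Total RNA (1 μg) reverse-transcribed with MuLV RT and random primer; SYBR green real-time qPCR with gene-specific primers, triplicate Ct normalized to β-actin. Mean ± SD, three independent experiments.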
For orientation: Real-time PCR tracks product formation cycle by cycle.

The test system of data set [2] is RAW264.7. Kind of data set: Antiinflammatory activity in mouse RAW264.7 cells assessed as inhibition of LPS-induced COX-2 mRNA expression at 60 uM after 2 to 12 hrs by qRT-PCR method. Format: functional, cell-based. In outline: as §1
Data set [3] relates to RAW264.7. Kind of data set: Antiinflammatory activity in mouse RAW264.7 cells assessed as inhibition of LPS-induced COX-2 promoter activity at 60 uM preincubated for 1 hr followed by LPS challenge for 6 to 12 hrs by reporter gene assay. Format: functional, cell-based. The method in brief: (§2)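 RAW 264.7 transiently cotransfected with promoter-luciferase construct (pGL3-iNOS, pGL3-COX-2 or pTNF-α-luc) plus phRL-TK internal control; 6 h after transfection pretreated 1 h with 60 μM, then LPS 10 ng/mL for 6 or 12 h. Cells washed in cold PBS, lysed, luciferase read. Mean ± SD, three independent experiments.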
For orientation: In a reporter assay the amount or activity of a reporter protein is the signal.

In data set [4] the test system is RAW264.7. The experiment in a line: Antiinflammatory activity in mouse RAW264.7 cells assessed as inhibition of LPS-induced nitric oxide production preincubated for 1 hr followed by LPS challenge for 24 hrs by Griess assay. Format: functional, cell-based. In outline: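 RAW 264.7 cells plated at 2 × 10^5 cells/mL and incubated overnight. Compound given at 15, 30 or 60 μM for 1 h, then LPS 10 ng/mL for 24 h. Nitrite in the medium measured by Griess reagent (10 min, room temperature, A540) against a NaNO2 standard. L-NIL 20 μM as positive control; IC50 derived; three independent experiments.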
(In general: The Griess reaction detects nitrite, a stable product of nitric oxide.)

Data set [5] deals with Mus musculus. The experiment in a line: Inhibition of LPS-induced TNF-alpha mRNA expression in C57BL/6 mouse liver at 10 mg/kg, ip pretreated for 1 hr followed by LPS challenge for 6 hrs by qRT-PCR method. Format: functional, organism-based. In outline: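 Male C57BL/6 mice given 10 mg/kg i.p. or vehicle 1 h before LPS (Salmonella enterica, 25 mg/kg i.p.); liver collected 6 h after LPS, frozen at −80 °C. Liver mRNA by SYBR qRT-PCR normalized to β-actin; protein by Western blot for p-STAT1 (Y701, S727). Eight mice per group; mean ± SD.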

Data set [6] has as its system RAW264.7. Kind of data set: Antiinflammatory activity in mouse RAW264.7 cells assessed as inhibition of LPS-induced iNOS promoter activity at 60 uM preincubated for 1 hr followed by LPS challenge for 6 to 12 hrs by reporter gene assay. Format: functional, cell-based. In outline: as §2
The target of data set [7] is T1, Signal transducer and activator of transcription 1 (Mus musculus) (UniProt P42225).
T1 sequence (whole entry): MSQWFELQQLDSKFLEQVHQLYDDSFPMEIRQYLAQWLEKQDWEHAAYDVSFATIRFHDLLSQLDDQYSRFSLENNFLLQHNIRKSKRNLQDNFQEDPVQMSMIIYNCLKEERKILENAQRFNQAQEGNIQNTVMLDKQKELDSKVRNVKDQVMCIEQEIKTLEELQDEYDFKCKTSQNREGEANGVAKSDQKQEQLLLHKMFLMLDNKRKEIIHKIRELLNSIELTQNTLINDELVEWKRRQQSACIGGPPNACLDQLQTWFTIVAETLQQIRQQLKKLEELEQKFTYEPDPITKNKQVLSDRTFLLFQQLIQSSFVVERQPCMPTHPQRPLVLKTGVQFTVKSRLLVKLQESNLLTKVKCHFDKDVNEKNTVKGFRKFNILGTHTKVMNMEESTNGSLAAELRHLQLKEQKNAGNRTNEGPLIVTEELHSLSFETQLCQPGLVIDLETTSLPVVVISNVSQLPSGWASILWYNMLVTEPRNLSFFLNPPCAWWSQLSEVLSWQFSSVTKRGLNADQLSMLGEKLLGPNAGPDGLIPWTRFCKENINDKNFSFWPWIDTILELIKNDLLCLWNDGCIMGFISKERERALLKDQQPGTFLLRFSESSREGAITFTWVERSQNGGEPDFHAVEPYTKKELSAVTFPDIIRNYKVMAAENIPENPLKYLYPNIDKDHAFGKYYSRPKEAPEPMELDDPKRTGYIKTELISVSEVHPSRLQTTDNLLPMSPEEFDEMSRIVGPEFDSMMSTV
The experiment in a line: Inhibition of LPS-induced STAT1 phosphorylation at S727 in mouse RAW264.7 cells at 15 to 60 uM preincubated for 1 hr followed by LPS challenge for 15 mins by Western blot analysis. In kind it is cell-based. The method in brief:
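RAW 264.7 pretreated 1 h at 15, 30 or 60 μM, then LPS 10 ng/mL: 120 min for p-STAT1 Y701, 15 min for p-STAT1 S727, 120 min for p-STAT3 Y705. Western blot with phospho-specific and total STAT1/STAT3 antibodies, β-actin control; three independent experiments.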

Data set [8] relates to RAW264.7. Kind of data set: Cytotoxicity against mouse RAW264.7 cells assessed as cell viability at 60 uM after 24 hrs by MTT assay in absence of LPS. Format: cell-based. The conditions noted are these: raw264.7, 24 h. The method in brief:
(§3)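 RAW 264.7 seeded at 1 × 10^5 cells/mL, grown overnight, exposed 24 h with or without LPS; MTT (5 mg/mL stock in PBS) added 4 h at 37 °C, formazan dissolved in DMSO, absorbance at 540 nm.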

Data set [9] has as its system Mus musculus. The experiment in a line: Protection against LPS-induced mortality in C57BL/6 mouse assessed as lethality level at 5 to 10 mg/kg, ip pretreated for 1 hr followed by LPS challenge measured every 12 hrs for 96 hrs post challenge. Format: functional. In outline:
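Male C57BL/6 mice (6 weeks) given compound i.p. (5 or 10 mg/kg) or vehicle 1 h before i.p. LPS (Salmonella enterica, 25 mg/kg). Water only for 12 h beforehand. Survival checked every 12 h for 96 h; n = 5 per group.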

Data set [10] relates to RAW264.7. Kind of data set: Antiinflammatory activity in mouse RAW264.7 cells assessed as inhibition of LPS-induced IL-6 production at 60 uM preincubated for 1 hr followed by LPS challenge for 24 hrs by ELISA method. In kind it is functional. In outline: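 RAW 264.7 cells in DMEM with 10% FBS, plated at 2 × 10^5 cells/mL and incubated overnight. Pretreated with compound (15, 30 or 60 μM) for 1 h, then LPS 10 ng/mL for 24 h. PGE2 measured by competitive colorimetric ELISA, TNF-α and IL-6 by ELISA, in diluted medium. NS-398 3 μM as positive control for PGE2. Mean ± SD, three independent experiments; IC50 given for PGE2.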

Data set [11] relates to RAW264.7. The experiment in a line: Cytotoxicity against mouse RAW264.7 cells assessed as cell viability at 60 uM after 24 hrs by MTT assay in presence of LPS. To be noted: raw264.7, 24 h. In kind it is cell-based. In outline: as §3

In the case of `Cc1cc(=O)c2c(O)c([C@@H]3O[C@H](CO)[C@@H](O)[C@H](O)[C@H]3O)c(O)cc2o1` [BIFLORIN], the inhibition result (in the data set on RAW264.7 [1]; with RAW264.7 [2]; with RAW264.7 [3]; in the data set with Mus musculus [5]; with RAW264.7 [6]; in data set [7]) was “Active” in each case. Further, the IC50 in the data set with RAW264.7 [4] was 51.7 µM. Moreover, the Activity result in the data set with RAW264.7 [8] and with RAW264.7 [11] was “Non-Toxic” each time. For the same compound, in the data set with Mus musculus [9], the mortality is 40 - 60%. In the data set with RAW264.7 [10], the inhibition at 60 µM is 51.3%.
